Measurements: ChEMBL document CHEMBL1139005, “Branched diacylglycerol-lactones as potent protein kinase C ligands and alpha-secretase activators” (J Med Chem, 2006)
pKi: −log10 of the molar value.

Experiments:
[1] = biological target: Protein kinase C alpha type (Homo sapiens, UniProt P17252); experiment: Displacement of [20-3H]PDBu from recombinant PKC alpha in presence of phosphatidylserine
Method in brief: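 Competition for bound [20-3H]phorbol 12,13-dibutyrate on recombinant PKC-α with phosphatidylserine present; IC50 obtained by fitting points to the theoretical competition curve, then converted to Ki.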

W4 (Rattus norvegicus) = experiment: Activation of alpha secretase assessed by sAPPalpha secretion in W4 cells relative to control; set-up: concentration or dose not given beside the values

| Compound | pKi [1] | Activity (W4 (Rattus norvegicus)) |
| --- | --- | --- |
| CC(C)=CCC1(CC=C(C)C)CC(CO)(COC(=O)C(C)(C)C)OC1=O (configuration not stated) | 5.68 |  |
| CC(C)CC(C/C=C1\CC(/C=C\C(=O)OC(C)(C)C)(CO)OC1=O)CC(C)C (configuration not stated) | 4.66 |  |
| CC(C)CC(C/C=C1\CC(CO)(COC(=O)C(C)(C)C)OC1=O)CC(C)C (configuration not stated) |  | 133% |
| CC(C)CC(C/C=C1/C[C@@](CO)(COC(=O)C(C)(C)C)OC1=O)CC(C)C | 8.84 | 209% |
| CC(C)CCC1(CCC(C)C)CC(CO)(COC(=O)C(C)(C)C)OC1=O (configuration not stated) | 4.74 |  |
| CC(C)CC(C/C=C1/CC(CO)(COC(=O)C(C)(C)C)OC1=O)CC(C)C (configuration not stated) |  | 177% |
| CC(C)CC(C/C=C1\CC(/C=C/C(=O)OC(C)(C)C)(CO)OC1=O)CC(C)C (configuration not stated) | 6.76 |  |
| CCCC(=O)O[C@@H]1[C@@H](C)[C@@]2(O)[C@@H](C=C(CO)C[C@]3(O)C(=O)C(C)=C[C@@H]23)[C@@H]2C(C)(C)[C@]12OC(=O)CCC |  | 185% |
| CC(C)CC(C/C=C1\CC(CO)(COC(=O)CC(C(C)C)C(C)C)OC1=O)CC(C)C (configuration not stated) |  | 225% |

The remaining molecules from weak to strong by pKi [1], led by results:

| pKi [1] | Compound | Activity (W4 (Rattus norvegicus)) |
| --- | --- | --- |
| 6.83 | CCCCCC(=O)OCC1(CO)CC/C(=C\CC(CC(C)C)CC(C)C)C(=O)O1 (configuration not stated) |  |
| 6.89 | CCCCCCCC(=O)OCC1(CO)CC/C(=C\CC(CC(C)C)CC(C)C)C(=O)O1 (configuration not stated) |  |
| 7.32 | CC(C)CC(C/C=C1\CCC(CO)(COC(=O)C(C)(C)C)OC1=O)CC(C)C (configuration not stated) |  |
| 7.55 | CC(C)CC(C/C=C1/CCC(CO)(COC(=O)C(C)(C)C)OC1=O)CC(C)C (configuration not stated) |  |
| 7.74 | CC(C)CC(C/C=C1/CC(/C=C/C(=O)OC(C)(C)C)(CO)OC1=O)CC(C)C (configuration not stated) | 200% |
| 7.79 | CC(C)CC(C/C=C1\CC(CO)(COC(=O)c2ccccc2)OC1=O)CC(C)C (configuration not stated) | 131% |
| 8.16 | CC(C)CC(C/C=C1/CC(CO)(COC(=O)CC(CC(C)C)CC(C)C)OC1=O)CC(C)C (configuration not stated) |  |
| 8.18 | CC(C)CC(C/C=C1/CC(CO)(COC(=O)c2ccccc2)OC1=O)CC(C)C (configuration not stated) | 157% |
| 8.21 | CCCCCC(=O)OCC1(CO)C/C(=C\CC(CC(C)C)CC(C)C)C(=O)O1 (configuration not stated) |  |
| 8.22 | CCCCCCCC(=O)OCC1(CO)C/C(=C\CC(CC(C)C)CC(C)C)C(=O)O1 (configuration not stated) | 141% |
| 8.30 | CCCCCCCC(=O)OCC1(CO)C/C(=C/CC(CC(C)C)CC(C)C)C(=O)O1 (configuration not stated) | 158% |
| 8.42 | CCCCCC(=O)OCC1(CO)C/C(=C/CC(CC(C)C)CC(C)C)C(=O)O1 (configuration not stated) |  |
